Laboratory results as given in ChEMBL document CHEMBL3085657, “Preparation and in vitro photodynamic activities of folate-conjugated distyryl boron dipyrromethene based photosensitizers” (J Med Chem, 2013).

Tests used:
MCF7 [1] = experiment: Selectivity ratio of IC50 for human MCF7 cells expressing low level of folate receptor to IC50 for human KB cells overexpressing folate receptor; type: functional
In short: (§1)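 Cells seeded at about 1 × 10^4 (KB) or 2 × 10^4 (MCF-7) per well, grown overnight, then exposed to serial dilutions in folic acid free RPMI 1640. Dilutions came from 1.6 mM DMF stocks taken to 80 μM with aqueous Tween 80. After PBS rinse and fresh medium, cells were illuminated (halogen lamp, λ > 610 nm, 40 mW cm−2, 20 min, 48 J cm−2) and kept overnight at 37 °C. Read by MTT (3 h) with SDS/isopropanol solubilisation and A540. Viability is relative to wells without compound; three experiments in quadruplicate, mean ± SEM.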

MCF7 [2] = experiment: Photocytotoxicity against human MCF7 cells expressing low level of folate receptor assessed as cell viability incubated for 24 hrs followed by halogen light illumination measured after 20 mins by MTT assay; type: functional, cell-based; in short: as §1
KB [3] = experiment: Photocytotoxicity against human KB cells overexpressing folate receptor assessed as cell viability incubated for 24 hrs followed by halogen light illumination measured after 20 mins by MTT assay; type: functional, cell-based; in short: as §1
[4] = Induction of singlet oxygen formation in DMF assessed as photodegradation of DPBF at 4 uM; type: physicochemical
In short: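 Singlet oxygen generation measured in DMF with 1,3-diphenylisobenzofuran as scavenger. Scavenger photodegradation followed as the fall in absorbance at 415 nm over time, with ZnPc as the reference.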

[5] = Cellular uptake in mitochondria of human KB cells overexpressing folate receptor at 1 uM after 24 hrs by mito-tracker green FM-based confocal microscopic analysis; type: ADME
In short: (§2)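 KB cells (about 1 × 10^5 on coverslips, overnight at 37 °C, 5% CO2) given conjugate at 1 μM in folic acid free medium for 24 h. Then 15 min with Lyso-Tracker Green DND 26 (4.0 μM in medium), Mito-Tracker Green FM (0.2 μM in medium) or ER-Tracker Green (1.0 μM in PBS). PBS rinse; confocal imaging with 488 nm argon and 633 nm He-Ne lasers.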

[6] = Cellular uptake in lysosome of human KB cells overexpressing folate receptor at 1 uM after 24 hrs by lyso-tracker DND 26-based confocal microscopic analysis; type: ADME, cell-based; in short: as §2
[7] = Cellular uptake in endoplasmic reticulum of human KB cells overexpressing folate receptor at 1 uM after 24 hrs by ER-tracker green based-confocal microscopic analysis; type: ADME, cell-based; in short: as §2
[8] = Ratio of cellular uptake in human KB cells to human MCF7 cells at 5 uM after 24 hrs; type: ADME, cell-based; conditions: mcf7, 24 h
In short: (§3)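 KB or MCF-7 cells (about 2 × 10^5 on coverslips, overnight at 37 °C, 5% CO2) incubated 24 h with 5.0 μM conjugate in folic acid free medium. PBS rinse; inverted microscope with 630 nm excitation, emission collected above 660 nm. Mean intracellular fluorescence from 24 cells per sample (mean ± SD), compared between the two lines.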

MCF7 [9] = experiment: Cellular uptake in human MCF7 cells expressing low level of folate receptor at 5 uM after 24 hrs by bright field microscopy-based fluorescence assay; type: ADME, cell-based; conditions: mcf7, 24 h; in short: as §3
KB [10] = experiment: Cellular uptake in human KB cells overexpressing folate receptor at 5 uM after 24 hrs by bright field microscopy-based fluorescence assay; type: ADME, cell-based; in short: as §3
KB [11] = experiment: Cellular uptake in human KB cells overexpressing folate receptor at 1 uM after 24 hrs by bright field microscopy-based fluorescence assay; type: ADME, cell-based
In short: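 About 2 × 10^5 KB cells grown overnight on coverslips, then exposed to conjugate (1.0 μM) in folic acid free medium for 24 h at 37 °C. PBS rinse; confocal imaging with 633 nm He-Ne excitation and emission collected at 650−750 nm. Mean intracellular fluorescence taken over 50 cells per sample, reported as mean ± SD.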

KB [12] = experiment: Photocytotoxicity against human KB cells overexpressing folate receptor assessed as cell viability at IC50 incubated for 24 hrs followed by halogen light illumination measured after 20 mins by MTT assay in presence of free folic acid; type: functional
MCF7 [13] = experiment: Cytotoxicity against human MCF7 cells expressing low level of folate receptor assessed as cell viability at 80 uM after 24 hrs by MTT assay in absence of halogen light; type: cell-based; conditions: mcf7, 24 h
KB [14] = experiment: Cytotoxicity against human KB cells overexpressing folate receptor assessed as cell viability at 80 uM after 24 hrs by MTT assay in absence of halogen light; type: cell-based

Row | Activity [4] | Drug uptake [5] | Drug uptake [6] | Drug uptake [7] | Ratio [8] | Drug uptake (MCF7 [9]) | Drug uptake (KB [10]) | Drug uptake (KB [11]) | SMILES | Ratio IC50 (MCF7 [1]) | IC50 (MCF7 [2]) [nM] | IC50 (KB [3]) [nM] | Activity (KB [12]) [%] | Activity (MCF7 [13]) | Activity (KB [14])
1 | – | – | – | – | – | – | – | – | C#CCOCCOCCOCCOc1ccc(C2=C3C(C)=C(I)C(/C=C/c4ccc(OCCOCCOCCOC)cc4)=[N+]3[B-](F)(F)n3c(/C=C/c4ccc(OCCOCCOCCOC)cc4)c(I)c(C)c32)cc1 | 3 | 60 | 20 | – | – | –
2 | Active | Not Active | Active | Active | 5 | Not Active | Active | Active | COCCOCCOCCOc1ccc(/C=C/C2=[N+]3C(=C(c4ccc(OCc5cn(CCOCCOCCNC(=O)CC[C@H](NC(=O)c6ccc(NCc7cnc8nc(N)[nH]c(=O)c8n7)cc6)C(=O)O)nn5)cc4)c4c(C)c(I)c(/C=C/c5ccc(OCCOCCOCCOC)cc5)n4[B-]3(F)F)C(C)=C2I)cc1 | 43 | 2560 | 60 | 94 | Non-toxic | Non-toxic
3 | Active | – | Active | Active | – | – | – | Active | COCCOCCOCCOc1ccc(/C=C/C2=[N+]3C(=C(c4ccc(OCCOCCOCCOCc5cn(CCOCCOCCNC(=O)CC[C@H](NC(=O)c6ccc(NCc7cnc8nc(N)[nH]c(=O)c8n7)cc6)C(=O)O)nn5)cc4)c4c(C)c(I)c(/C=C/c5ccc(OCCOCCOCCOC)cc5)n4[B-]3(F)F)C(C)=C2I)cc1 | 6 | 1000 | 180 | – | Non-toxic | Non-toxic
4 | – | – | – | – | – | – | – | – | Nc1nc(=O)c2nc(CNc3ccc(C(=O)N[C@@H](CCC(=O)O)C(=O)O)cc3)cnc2[nH]1 [FOLIC ACID] | – | – | 500 | – | – | –
